{"source": "ChEMBL document CHEMBL5303300", "about": "“EUbOPEN Chemogenomics Library - Multiplex” (2023)", "system": "U2OS", "test": "Multiplex assay against U2OS", "format": "toxicity, cell-based", "conditions": "human, number of replicates 2", "how_it_was_run": "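With compound added, live cells were imaged on a CQ1 microscope at 37°C and 5% CO2; staining with Hoechst33342, BioTracker Green Microtubule Cytoskeleton Dye, MitoTracker Red and Annexin V Alexa Fluor 680 had been done at seeding. The CellPathfinder machine-learning gating scheme split cells into Hoechst high-intensity objects or normal cells, normal cells into healthy, pyknosed or fragmented nuclei, and pyknosed cells into mitotic or apoptotic. The tubulin, mitochondrial-mass and membrane-permeability phenotypes are per cents of healthy-nucleus cells.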", "key": {"[1]": {"conditions": "12 h, 0 µM, compound concentration 0 uM"}, "[2]": {"conditions": "12 h, 1 µM, compound concentration 1 uM"}, "[3]": {"conditions": "24 h, 0 µM, compound concentration 0 uM"}, "[4]": {"conditions": "24 h, 1 µM, compound concentration 1 uM"}, "[5]": {"conditions": "48 h, 0 µM, compound concentration 0 uM"}, "[6]": {"conditions": "48 h, 1 µM, compound concentration 1 uM"}}, "note": "Where “and” joins values, the source holds several entries; their conditions need not be identical. Identical values can stand only once.", "data": [{"smiles": "COc1cc(C(N)=O)ccc1Nc1ncc2c(n1)N(CCC(C)C)[C@H](C)C(=O)N2C", "values": [{"measurement": "Population Apoptotic (%)", "setting": "[1]", "value": "42% and 75%"}, {"measurement": "Population Healthy Nuclei (%)", "setting": "[1]", "value": "45% and 69%"}, {"measurement": "Population Hoechst High Intensity Objects (%)", "setting": "[1]", "value": 0, "unit": "%"}, {"measurement": "Population Membrane Permeable-Phenotype (%)", "setting": "[1]", "value": "31% and 42%"}, {"measurement": "Population Mitochondria Different-Phenotype (%)", "setting": "[1]", "value": "15% and 27%"}, {"measurement": "Population Mitotic Cells (%)", "setting": "[1]", "value": "57% and 24%"}, {"measurement": "Population Normal (%)", "setting": "[1]", "value": 100, "unit": "%"}, {"measurement": "Population Pyknosed Nuclei (%)", "setting": "[1]", "value": "16% and 18%"}, {"measurement": "Population Tubulin-Different-Phenotype (%)", "setting": "[1]", "value": "78% and 56%"}, {"measurement": "Population Apoptotic (%)", "setting": "[2]", "value": "100% and 61%"}, {"measurement": "Population Healthy Nuclei (%)", "setting": "[2]", "value": "66% and 76%"}, {"measurement": "Population Hoechst High Intensity Objects (%)", "setting": "[2]", "value": 0, "unit": "%"}, {"measurement": "Population Membrane Permeable-Phenotype (%)", "setting": "[2]", "value": "7% and 1%"}, {"measurement": "Population Normal (%)", "setting": "[2]", "value": 100, "unit": "%"}, {"measurement": "Population Pyknosed Nuclei (%)", "setting": "[2]", "value": "4% and 14%"}, {"measurement": "Population Tubulin-Different-Phenotype (%)", "setting": "[2]", "value": "92% and 81%"}, {"measurement": "Population Apoptotic (%)", "setting": "[3]", "value": "100% and 89%"}, {"measurement": "Population Fragmented Nuclei (%)", "setting": "[3]", "value": "46% and 22%"}, {"measurement": "Population Healthy Nuclei (%)", "setting": "[3]", "value": "41% and 54%"}, {"measurement": "Population Hoechst High Intensity Objects (%)", "setting": "[3]", "value": 0, "unit": "%"}, {"measurement": "Population Membrane Permeable-Phenotype (%)", "setting": "[3]", "value": "76% and 33%"}, {"measurement": "Population Mitochondria Different-Phenotype (%)", "setting": "[3]", "value": "70% and 40%"}, {"measurement": "Population Mitotic Cells (%)", "setting": "[3]", "value": "0% and 10%"}, {"measurement": "Population Normal (%)", "setting": "[3]", "value": 100, "unit": "%"}, {"measurement": "Population Pyknosed Nuclei (%)", "setting": "[3]", "value": "12% and 23%"}, {"measurement": "Population Tubulin-Different-Phenotype (%)", "setting": "[3]", "value": "88% and 47%"}, {"measurement": "Population Apoptotic (%)", "setting": "[4]", "value": "66% and 94%"}, {"measurement": "Population Healthy Nuclei (%)", "setting": "[4]", "value": "32% and 73%"}, {"measurement": "Population Hoechst High Intensity Objects (%)", "setting": "[4]", "value": 0, "unit": "%"}, {"measurement": "Population Normal (%)", "setting": "[4]", "value": 100, "unit": "%"}, {"measurement": "Population Pyknosed Nuclei (%)", "setting": "[4]", "value": "12% and 8%"}, {"measurement": "Population Tubulin-Different-Phenotype (%)", "setting": "[4]", "value": "87% and 85%"}, {"measurement": "Population Apoptotic (%)", "setting": "[5]", "value": "75% and 95%"}, {"measurement": "Population Fragmented Nuclei (%)", "setting": "[5]", "value": "57% and 39%"}, {"measurement": "Population Healthy Nuclei (%)", "setting": "[5]", "value": "34% and 30%"}, {"measurement": "Population Hoechst High Intensity Objects (%)", "setting": "[5]", "value": 0, "unit": "%"}, {"measurement": "Population Membrane Permeable-Phenotype (%)", "setting": "[5]", "value": "82% and 72%"}, {"measurement": "Population Mitochondria Different-Phenotype (%)", "setting": "[5]", "value": 70, "unit": "%"}, {"measurement": "Population Normal (%)", "setting": "[5]", "value": 100, "unit": "%"}, {"measurement": "Population Tubulin-Different-Phenotype (%)", "setting": "[5]", "value": "76% and 82%"}, {"measurement": "Population Apoptotic (%)", "setting": "[6]", "value": "100% and 84%"}, {"measurement": "Population Fragmented Nuclei (%)", "setting": "[6]", "value": "61% and 25%"}, {"measurement": "Population Hoechst High Intensity Objects (%)", "setting": "[6]", "value": 0, "unit": "%"}, {"measurement": "Population Mitotic Cells (%)", "setting": "[6]", "value": "0% and 15%"}, {"measurement": "Population Normal (%)", "setting": "[6]", "value": 100, "unit": "%"}, {"measurement": "Population Pyknosed Nuclei (%)", "setting": "[6]", "value": "17% and 12%"}, {"measurement": "Population Tubulin-Different-Phenotype (%)", "setting": "[6]", "value": "100% and 93%"}]}]}
